# An excerpt weighted towards active compounds, which were near 2.3% of everything screened.
# TRPC6 inh = mouse TRPC6 channel inhibition | Q61143 | HEK293-TRPC6, membrane potential dye, ACh-evoked depolarization; stronger effect = lower value | B-score at 10 µM | 310,000 compounds, 1.1% hits | AID 2553;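 active = B-score under library mean minus 3 SD, initial fluorescence not abnormally high, positive integrated signal ratio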;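 also: B-score derived from integrated fluorescence ratio over the kinetic read; more negative B-score means stronger inhibition of depolarization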
# TRPC4 act = activators of mouse TRPC4 channel; B-score at 10 µM; HEK293 TRPC4beta/mu-opioid, Fluo4 calcium fluorescence; stronger effect = higher value; Q9QUQ5; 310,000 compounds, 0.49% hits;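 active = B-score above 5 SD of library B-scores, and initial fluorescence ratio not above library mean plus 5 SD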;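 also: positive B-score marks a calcium rise read as TRPC4 activation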
#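 Incubation: 45 min room-temperature Fluo4 loading, 110 s read / System: HEK293 cells stably co-expressing mouse TRPC4beta and mu-opioid receptor / Signal: Fluo4 fluorescence, kinetic / Control set: buffer (low) and maximal DAMGO (high) / Measure: integrated baseline-normalised fluorescence ratio, converted to per-well B score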
# TRPC4 potent = allosterically enhances the mouse TRPC4 cation channel. Q9QUQ5. HEK293 TRPC4beta/mu-opioid, DAMGO EC20, Fluo-4 Ca2+ flux; stronger effect = higher value. B-score at 10 µM. 310,000 compounds, 0.42% hits;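 active = B-score of calcium response area above 5 SD of library B-scores, with initial fluorescence ratio within 5 SD of library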
# DNA FID counter = counter-screen for HCV NS3 helicase inhibitors: DNA intercalator displacement | DNA fluorescent intercalator displacement, fluorescence | inhibition, % at 7.9 µM | 290,000 compounds, 0.17% hits | AID 1845; in the data active = inhibition above about 37%;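 also: higher means more ethidium bromide displaced from hairpin DNA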
# TRPC4 inh = inhibitors of mouse TRPC4 channel. B-score at 10 µM. HEK293 TRPC4beta/mu-opioid, DAMGO-evoked Fluo4 calcium flux; stronger effect = lower value. 300,000 compounds, 0.39% hits. Q9QUQ5;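 active = B-score over 3 SD under the library average, no early fluorescence shift, positive overall ratio signal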
#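 Assay system: HEK293 cells with stable TRPC4beta plus mu-opioid receptor expression; Probe or stimulus: DAMGO in two steps, submaximal then maximal; Dosing: single-point compound dosing; Measured by: Fluo4 calcium-dye fluorescence, kinetic read; Read-out basis: B score from integrated Fluo4 fluorescence ratio.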
# TRPC6 activator = mouse TRPC6 channel activation. Q61143. HEK293-TRPC6 membrane potential dye fluorescence; stronger effect = higher value. B-score at 10 µM. 310,000 compounds, 0.13% hits. AID 2550;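 active = B-score of the integrated fluorescence ratio above library mean plus 3 SD, and starting fluorescence ratio within library mean plus 5 SD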;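 also: higher score means more depolarization so channel activation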
# A number is an active result; - = inactive; . = not tested or not shown.
SMILES,TRPC6 inh,TRPC4 act,TRPC4 potent,DNA FID counter,TRPC4 inh,TRPC6 activator
Cc1nn(C)cc1C(C(=O)NC1CCCCC1)N(C(=O)Cc1cccs1)c1ccc(C(C)C)cc1 (configuration not stated),-,44,-,-,-,-
O=C(Nc1cccc(Cl)c1N1CCOCC1)c1cccs1,-,-,-,-,-,-
COc1ccc(CNC(=O)CNC(=O)c2cccs2)c(OC)c1,-,-,-,-,-,-
O=C(N/N=C/c1cn(-c2cccs2)nc1-c1ccccc1)c1ccccc1O,-,-,-,-,-,-
Cc1ccc(C)c(N(C(=O)c2snc(C(N)=O)c2N)C(C(=O)NCC2CCCO2)c2ccc(C)o2)c1 (configuration not stated),-,-,-,-,-7,-
Brc1cccc(CNc2nc3ccccc3n2CCN2CCCCC2)c1,-,-,-,-,-,-
COC(=O)C1=C(COc2ccccc2)NC(=O)NC1c1ccc(Br)cc1 (configuration not stated),-,-,-,-,-,-
O=C(CN1CCN(Cc2ccc(Cl)cc2)C1=O)NCCCN1CCN(c2ccc(F)cc2)CC1,-,-,-,-,-6,-
CCCN1CCN(CCCNC(=S)Nc2ccc3nc(N4CCN(CC)CC4)cc(C)c3c2)CC1,-,-,-,36.7,-,-
c1ccc(-c2cn(-c3ccccc3)c3[n+]2CCCS3)cc1,-,-,-,-,-,-
C(=N\n1cnnc1)/c1ccccn1,-,-,-,-,-,-
COC(=O)CSc1nc2ccccn2c(=O)c1C=O,-,-,-,-,-6,-
O=C(N/N=C/c1cn(-c2cccs2)nc1-c1ccccc1)c1ccccc1Br,-,-,14,-,-,-
Cc1cccc(C(=O)Nc2sc(-c3ccccc3)cc2C(=O)O)c1,-,-,-,-,-6,-
CCn1cc(CN2CCCC(CO)(Cc3cccc(Cl)c3)C2)cn1 (configuration not stated),-,-,-,-,-6,-
c1ccc(CNc2ncnc3ccccc23)cc1,-,-,-,-,-,-
COC(=O)C1=C(COc2ccccc2)NC(=O)NC1c1ccc2ccccc2c1 (configuration not stated),-,45,-,.,-,-
CCOC(=O)C1=C(CNCCc2ccc(Cl)cc2)NC(=O)NC1c1cccc([N+](=O)[O-])c1 (configuration not stated),-,-,17,-,-,-
CN1/C(=C/c2cc[n+](C)c3ccccc23)C=Cc2ccccc21,.,.,.,-,.,.
CCOC(=O)c1c[nH]c2c3c(ccc2c1=O)CCCC3,-,-,-,-,-,-
CS(=O)(=O)N(CC(=O)N1CCc2ccccc2C1)c1cccc([N+](=O)[O-])c1,-,-,-,-,-,-
CC(=O)NNC(=O)c1sc(=S)n2c1[nH]c(=O)c1sccc12,-,-,-,-,-,-
CCC(C)(C)n1nnnc1C(c1ccccc1OC)N1CCN(C(=O)c2ccco2)CC1 (configuration not stated),-,-,-,-,-,-
Cc1ccc(S(=O)(=O)N2CCCCC2)cc1NC(=O)CSc1nncn1-c1ccccc1,-,-,-,-,-,-
COc1cccc(N2C(=O)CC(N3CCN(CCN=CC4=C(O)CC(C)(C)CC4=O)CC3)C2=O)c1 (configuration not stated),-,-,16,-,-,-
SMILES,TRPC6 inh,TRPC4 act,TRPC4 potent,DNA FID counter,TRPC4 inh,TRPC6 activator
O=[N+]([O-])c1ccc(OCCCCN2CCCCC2)cc1,-,-,-,-,-,-
CCOC(=O)c1cnc2c(CC)cccc2c1NCCN1CCOCC1,-,-,-,-,-,-
COC(=O)C1=C(CCc2ccccc2)NC(=O)NC1c1ccc(Cl)cc1 (configuration not stated),-,-,29,.,-,-
CCOc1ccc([N+](=O)[O-])cc1CNC1CCCCCCC1,-5.9,-,-,-,-,-
COc1ccc(CCNC(C)=O)cc1,-,-,-,-,-,-
COc1ccc(C2CC(=O)N(CCCN(C)CCc3ccc(OC)c(OC)c3)C2)cc1 (configuration not stated),-,-,13,-,-,-
COc1cccc(CN2CC(C(=O)NCCOc3cccnc3)CCC2=O)c1 (configuration not stated),-,-,-,-,-,-
CC(c1ccccc1C(O)(c1ccccc1)c1ccccc1)N(C)C (configuration not stated),-,103,-,-,-,-

# Assay outcomes from PubChem.
